Only some compounds are listed: those with a hit (about 3.4% of all), similar ones and a draw of the others.
CHT PAM: human CHT allosteric activation | Q9GZV3 | CHT-expressing cells, membrane potential dye, choline EC20; active compounds read high; LV-AA mutant CHT in HEK293 cells | B-score at 10 µM | 310,000 tested, 0.49% active | AID 488977;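 active = initial fluorescence not abnormally high and integrated response B-score, plate-corrected, over 3 SD above library mean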
CHT inh: inhibitors of human choline transporter CHT; AID 488975; B-score at 10 µM; CHT-expressing cells, membrane potential dye, choline response; active compounds read low; 310,000 tested, 0.86% active;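 active = B-score over 3 SD under the library average, and starting fluorescence ratio not unusually high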;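 note: choline stimulus applied at its EC90 after an EC20 pre-addition; B-score computed on integrated fluorescence ratio after choline addition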
VIM-2 inhibitor: inhibitors of Pseudomonas aeruginosa VIM-2 metallo-beta-lactamase. inhibition, % at 5.6 µM. 290,000 tested, 0.89% active. purified VIM-2, nitrocefin hydrolysis, epi-absorbance fluorescence;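 active = inhibition above the mean of all tested compounds plus 3 SD, cutoff set per screening run, cut at about 7.5% in these data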;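 note: red hydrolysis product quenches plate fluorescence so inhibitors raise well fluorescence; 0% = enzyme with DMSO and 100% = DMSO without enzyme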
ANO1 block: inhibitors of mouse TMEM16A calcium-activated chloride channel; HEK293 TMEM16A/YFP iodide influx fluorescence, ionomycin; normalized B-score (activity score, 25-100; higher = stronger inhibition) at 10 µM; 310,000 tested, 1.2% active;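 active = ratio plate-corrected score three or more library SD toward inhibition, starting fluorescence score within five deviations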;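 note: score derived from kinetic fluorescence span divided by baseline fluorescence per well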
Target sequence (Q8BHY3 whole entry, looked up): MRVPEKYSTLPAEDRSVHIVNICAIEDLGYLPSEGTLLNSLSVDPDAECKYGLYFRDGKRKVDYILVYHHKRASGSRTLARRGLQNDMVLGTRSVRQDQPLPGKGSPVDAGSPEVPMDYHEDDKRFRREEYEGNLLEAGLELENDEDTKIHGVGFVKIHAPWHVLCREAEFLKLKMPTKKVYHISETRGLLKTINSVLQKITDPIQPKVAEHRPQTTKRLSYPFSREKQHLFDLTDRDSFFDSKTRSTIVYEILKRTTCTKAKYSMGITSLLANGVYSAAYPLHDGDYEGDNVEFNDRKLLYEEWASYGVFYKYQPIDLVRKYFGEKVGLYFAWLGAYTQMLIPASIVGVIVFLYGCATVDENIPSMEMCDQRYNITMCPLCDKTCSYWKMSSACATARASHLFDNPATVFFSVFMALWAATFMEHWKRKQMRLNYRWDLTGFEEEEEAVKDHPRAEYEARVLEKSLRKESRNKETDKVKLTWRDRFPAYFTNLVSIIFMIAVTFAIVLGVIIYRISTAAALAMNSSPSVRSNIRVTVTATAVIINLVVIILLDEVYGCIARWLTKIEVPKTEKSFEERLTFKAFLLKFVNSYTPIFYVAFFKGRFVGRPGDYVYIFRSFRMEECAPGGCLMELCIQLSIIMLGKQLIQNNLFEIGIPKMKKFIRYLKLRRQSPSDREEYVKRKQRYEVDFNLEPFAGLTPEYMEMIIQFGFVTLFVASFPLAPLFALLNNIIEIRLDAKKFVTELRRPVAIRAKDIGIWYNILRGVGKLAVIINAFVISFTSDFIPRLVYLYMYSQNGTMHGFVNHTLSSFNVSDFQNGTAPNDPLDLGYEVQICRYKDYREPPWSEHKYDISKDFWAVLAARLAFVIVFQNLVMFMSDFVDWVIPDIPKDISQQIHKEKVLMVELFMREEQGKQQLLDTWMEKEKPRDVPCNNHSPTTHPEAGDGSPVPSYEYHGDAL
IMP-1 inhibitor: inhibitors of Pseudomonas aeruginosa IMP-1 metallo-beta-lactamase | purified IMP-1, nitrocefin hydrolysis, epi-absorbance fluorescence | 290,000 tested, 0.45% active | inhibition, % at 5.6 µM;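 active = inhibition above the mean plus 3 SD of all compounds in the same screening run, cut at about 4.5% in these data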;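 note: 0% = IMP-1 with DMSO and 100% = DMSO wells lacking enzyme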
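System – purified recombinant IMP-1 beta-lactamase · Input – IMP-1 dispensed at 0.2 nM · Timing – 15 min preincubation plus 25 min reaction at 25 °C · Signal – Epi-absorbance fluorescence, 480 nm excitation, 530 nm emission · Measure – percent IMP-1 inhibition derived from blank-referenced optical density · Controls – Enzyme-plus-DMSO low control, enzyme-free DMSO high control · Replication – singlicate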
TMEM16A act: activators or potentiators of mouse TMEM16A chloride channel. Q8BHY3. HEK293 TMEM16A/YFP-H148Q/I152L, iodide quench fluorescence; active compounds read low. B-score at 10 µM. 340,000 tested, 0.3% active. AID 623877;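 active = fluorescence-ratio B-score plate-corrected deviation score at least 3 library SD below zero, with starting fluorescence score within 5 deviations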;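 note: channel opened by trigger with iodide after compound preincubation; score built on the fluorescence ratio of max minus min over baseline; more negative score means more quench and so TMEM16A activation or potentiation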
CHT inh conf: confirmation of human choline transporter CHT inhibitors | CHT activity remaining % of control (active compounds read low), % at 10 µM | CHT-expressing cells, choline membrane potential dye; LV-to-AA substituted CHT, HEK293 cells | shares compounds with CHT inh | 2,400 tested, 70% active;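 active = choline transporter activity left, mean of duplicates at 10 µM, below buffer-only control mean minus 3 SD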;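 note: depolarization triggered by choline at its EC90 following an EC20 pre-addition; 0% = hemicholinium-3 full block and 100% = buffer-only control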
HEK293 MPD ctr: counter-screen for CHT inhibitors: effect in parental HEK293 cells; shares compounds with CHT inh; membrane potential dye, choline response; active = decrease or increase beyond buffer ±3SD; membrane potential ratio readout (active if shifted either direction beyond buffer ±3SD; no single direction) at 10 µM; 2,400 tested, 4% active;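 note: parental cells lack the transporter so any hit is non-specific; ratio is peak minus trough fluorescence over baseline after EC90 choline challenge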
* marks the source's active call; other numbers are inactive results; i = inactive; / = not tested or not shown.

SMILES	CHT PAM	CHT inh	VIM-2 inhibitor	ANO1 block	IMP-1 inhibitor	TMEM16A act	CHT inh conf	HEK293 MPD ctr
Cc1ccc(C)c(OCCC(=O)OCc2csc(CC(=O)Nc3ccccc3C)n2)c1	/	/	/	/	/	i	/	/
COc1ccccc1NCCC(=O)OCC(=O)Nc1ccccc1F	/	/	/	/	/	i	/	/
Cn1nc(C(F)(F)F)c(-c2ccccc2)c1NC(=O)c1ccco1	i	-5.6*	-1	i	-2	i	36%*	i
C=CCn1c2ccccc2c2nnc(SCCCn3c(=O)[nH]c4ccccc43)nc21	/	/	6	/	-1	i	/	/
CCc1nn(C(C)C(=O)NC(C)CCc2ccco2)c(=O)c2cc3occc3n12 (stereo unspecified)	i	-5.9*	-2	i	-2	i	49%*	-14*
Cc1cccc(NC(=O)c2cc(-c3ccc(C)c(C)c3O)n[nH]2)c1	i	i	-4	i	-5	i	/	/
O=C(COc1coc(CN2CCCc3ccccc32)cc1=O)Nc1ccccc1	i	i	/	i	/	i	/	/
Cc1ccc(C(=O)Oc2ccccc2C(=O)N2CCOCC2)cc1	i	i	-2	i	-4	i	/	/
CCOC(=O)c1oc2nc(CC(C)C)c3c(c2c1N)CCCC3	i	-11*	2	i	-1	i	13%*	i
O=[N+]([O-])c1ccc(Nc2nccc(Cl)n2)cc1	i	i	/	i	/	i	/	/
Cc1ccc2ncc(S(=O)(=O)c3ccccc3)c(N3CCCCC3C)c2c1 (stereo unspecified)	i	-6.2*	-4	i	-5	i	i	i
COc1ccc(-c2c3c(=O)n(C)c(=O)n(C)c3c3nnc4ccccc4n23)cc1	/	/	-1	/	0	/	/	/
COc1ccc(Nc2nc3ccccc3nc2NS(=O)(=O)c2cccs2)cc1	i	i	-1	i	-3	i	/	/
O=C(C[n+]1cccc(Br)c1)c1ccc(-c2ccccc2)cc1	i	-15*	-2	i	-2	i	-0.8%*	i
CCc1cccc(CC)c1NC(=O)c1cccc(NC(=O)c2ccccc2)c1	i	-5.6*	0	i	3	i	65%*	i
CCCN1CCC(Oc2cccc(C(=O)NCCc3ccccc3)c2)CC1	i	-11*	0	i	-1	i	6.5%*	i
CCC1CCCCN1CCCNC(=O)c1ccc2c(c1)c(C)c(C)n2C (stereo unspecified)	i	-5.7*	-2	i	-2	i	35%*	i
COc1ccc(-n2c(C)cc(C(=O)CSc3nnc(-c4ccoc4C)n3C)c2C)cc1	i	-5.1*	-3	i	-4	i	66%*	i
CCC1CCCCN1CC(=O)Nc1cc(C)nn1-c1nc(C)cc(C)n1 (stereo unspecified)	i	i	2	i	-3	i	/	/
CS(=O)(=O)N(CC(=O)Nc1ccc(S(=O)(=O)N2CCCC2)cc1)c1ccccc1	i	i	-2	i	-2	i	/	/
CN(C(=O)c1ccc(Br)o1)C1(C)CCS(=O)(=O)C1 (stereo unspecified)	i	i	-2	i	-4	i	/	/
CCc1ccccc1NC(=O)C1CC(c2ccc(OC)cc2)=NO1 (stereo unspecified)	i	-6.3*	-1	i	-5	i	48%*	i
CCC(Oc1ccccc1)C(=O)Nc1nnc(C)s1 (stereo unspecified)	i	i	-3	i	-2	i	/	/
CC(=O)C(Sc1nn(C)c(=S)s1)C(=O)Nc1ccccc1 (stereo unspecified)	i	-5.4*	-3	i	-3	i	49%*	i

Screens as filed in PubChem.
